Reference: article PMC5360466 (Hepatology (Baltimore, Md.), 2017)
Entries after “also recorded” stand apart in the source; their conditions may differ.

Assays:
TUCH [1] = assay: TUCH binding assay in mouse cholangiocytes; type: cell-based, rotavirus, simian strain; mouse cholangiocytes; conditions: mouse cholangiocytes pretreated with 1 mM peptide; Fig. 2A, 3B
Outline: (§1)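 Confluent mouse or H69 cholangiocytes were pretreated with peptide (1 mM, or varying concentrations). Cells, medium and virus were chilled to 4°C, then inoculated and held 1 h at 4°C. Cells were washed twice and freeze/thawed twice. Bound virus (cell fraction) and unbound virus (washes plus inoculum) were titred by focus forming assay, and attached virus was expressed as % of inoculum. DGEA and GHRP peptides served as controls. Data are mean ± standard error, ANOVA.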

TUCH [2] = assay: TUCH viral yield in mouse cholangiocytes; type: cell-based, rotavirus, simian strain; mouse cholangiocytes; conditions: mouse cholangiocytes pretreated with 1 mM peptide; Fig. 2B, 3C
Outline: (§2)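 Mouse or H69 cholangiocytes were pretreated with peptide in DMEM (1 mM, or varying concentrations) and infected at 4°C, then incubated 18 h at 37°C. Infectious yield was measured by focus forming assay: serial dilutions at 37°C for 14-16 h, acetone fixation, guinea pig anti-rotavirus IgG (1:1000), then FITC anti-guinea pig IgG (1:500), with foci counted by UV microscopy. DGEA and GHRP served as controls.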

RRV [3] = assay: RRV binding; type: cell-based; conditions: for effect on RRV-cholangiocyte binding: peptides at varying concentrations, 4°C
Outline: as §1

Ro1845 [4] = assay: Ro1845 binding assay in mouse cholangiocytes; type: cell-based, rotavirus, human strain; mouse cholangiocytes; conditions: mouse cholangiocytes pretreated with 1 mM peptide; Fig. 2A, 3B
Outline: as §1

Ro1845 [5] = assay: Ro1845 viral yield in mouse cholangiocytes; type: cell-based, rotavirus, human strain; mouse cholangiocytes; conditions: mouse cholangiocytes pretreated with 1 mM peptide; Fig. 2B, 3C
Outline: as §2

RRV [6] = assay: RRV replication; type: cell-based; conditions: for inhibition of RRV replication: mouse cholangiocytes pretreated with 1 mM peptide, Fig. 8D; for effect on RRV replication: mouse cholangiocytes pretreated with peptide, concentration not given, Fig. 4B
Outline: as §2

RRV [7] = assay: RRV binding assay in human cholangiocytes; type: cell-based, rhesus rotavirus; human cholangiocytes (H69)
Outline: as §1

TUCH [8] = assay: TUCH viral yield in H69 cells; type: cell-based, rotavirus, simian strain; human cholangiocytes (H69); conditions: Fig. 6D
Outline: as §2

Ro1845 [9] = assay: Ro1845 viral yield in H69 cells; type: cell-based, rotavirus, human strain; human cholangiocytes (H69); conditions: Fig. 6D
Outline: as §2

Ro1845 [10] = assay: Ro1845 binding assay in H69 cells; type: cell-based, rotavirus, human strain; human cholangiocytes (H69); conditions: Fig. 6C
Outline: as §1

GRV [11] = assay: GRV viral yield in H69 cells; type: cell-based, rotavirus, goat strain; human cholangiocytes (H69); conditions: Fig. 6D
Outline: as §2

GRV [12] = assay: GRV binding assay in H69 cells; type: cell-based, rotavirus, goat strain; human cholangiocytes (H69); conditions: Fig. 6C
Outline: as §1

RRV [13] = assay: RRV replication in human cholangiocytes; type: cell-based, rhesus rotavirus; human cholangiocytes (H69)
Outline: as §2

GRV [14] = assay: GRV binding assay in mouse cholangiocytes; type: cell-based, rotavirus, goat strain; mouse cholangiocytes; conditions: mouse cholangiocytes pretreated with 1 mM peptide; Fig. 2A
Outline: as §1

RRV [15] = assay: Murine model of biliary atresia; type: in vivo, BALB/c mice; conditions: bile ducts harvested 12 days after infection with RRV and peptide treatment; Fig. 5C
GRV [16] = assay: GRV viral yield in mouse cholangiocytes; type: cell-based, rotavirus, goat strain; mouse cholangiocytes; conditions: mouse cholangiocytes pretreated with 1 mM peptide; Fig. 2B
Outline: as §2

TUCH [17] = assay: TUCH binding assay in H69 cells; type: cell-based, rotavirus, simian strain; human cholangiocytes (H69); conditions: Fig. 6C
Outline: as §1

RRV [18] = assay: RRV binding in siRNA-transfected mouse cholangiocytes; type: cell-based, rhesus rotavirus; mouse cholangiocytes; conditions: 1 mM peptide, Fig. 8A
RRV [19] = conditions: negative control peptide; cited from earlier work
rotavirus = conditions: due to decreased viral entry; cited from earlier work
[20] = mouse cholangiocytes pretreated with 1 mM peptide, versus serum-free media, Fig. 3B, 4C, 8C
[21] = mouse cholangiocytes pretreated with peptide, concentration not given, Fig. 4A

VRTRISGLY
effect on TUCH binding (TUCH [1]): no effect | effect on TUCH replication / viral yield (TUCH [2]): no effect | effect on RRV binding (RRV [3]; [20]): no effect | effect on Ro1845 binding (Ro1845 [4]): no effect | effect on Ro1845 replication / viral yield (Ro1845 [5]): no effect

VSRAY
effect on RRV binding (RRV [3]; [20]): unable to exhibit such inhibition

TRTRVSRLY
inhibition of RRV replication (RRV [6]): 44.53% | effect on RRV replication (RRV [6]): significantly inhibiting | RRV binding to human cholangiocytes, of control (RRV [7]; H69 cells, 1 mM peptide, Fig. 6A): 65.9% | effect on RRV binding to H69 cells (RRV [7]; strain comparison, Fig. 6C): able to block | effect on TUCH binding (TUCH [1]): no effect | effect on TUCH viral yield in H69 cells (TUCH [8]): no decrease in yield | effect on TUCH replication / viral yield (TUCH [2]): no reduction in viral yield; also recorded: no effect | effect on RRV binding (RRV [3]; [20]): significantly reduced | inhibition of RRV binding compared with control (RRV [3]; mouse cholangiocytes pretreated with 1 mM peptide, Fig. 2A): 45.13% | effect on RRV binding (RRV [3]; [21]): significantly inhibiting | effect on Ro1845 viral yield in H69 cells (Ro1845 [9]): no decrease in yield | effect on Ro1845 binding to H69 cells (Ro1845 [10]): no effects | effect on GRV viral yield in H69 cells (GRV [11]): reduced viral yields | effect on GRV binding to H69 cells (GRV [12]): able to block | RRV replication within human cholangiocytes, of control (RRV [13]; H69 cells, 1 mM peptide, Fig. 6B): 57.9% | effect on RRV viral yield in H69 cells (RRV [13]; strain comparison, Fig. 6D): reduced viral yields | inhibition of GRV binding compared with control (GRV [14]): 41.27% | effect on Ro1845 binding (Ro1845 [4]): no effect | histology of extrahepatic bile ducts (hematoxylin and eosin) (RRV [15]): mild inflammation with a patent lumen | effect on Ro1845 replication / viral yield (Ro1845 [5]): no reduction in viral yield; also recorded: no effect | reduction of GRV viral yield, of control (GRV [16]): 35.51% | effect on TUCH binding to H69 cells (TUCH [17]): no effects

DGEA [reference compound]
effect on TUCH binding (TUCH [1]): significantly inhibited | peptide blocking of RRV binding in negative control siRNA cholangiocytes (RRV [18]): remained sensitive to DGEA blocking | effect on TUCH replication / viral yield (TUCH [2]): significantly inhibited | effect on RRV binding (RRV [3]; [20]): significantly inhibited | RRV binding, percent of control (positive control) (RRV [3]; mouse cholangiocytes, concentration not given, Fig. 1B): 61.40% | effect on Ro1845 binding (Ro1845 [4]): significantly inhibited | effect on Ro1845 replication / viral yield (Ro1845 [5]): significantly inhibited

VSRLY
effect on RRV binding (RRV [3]; [20]): maintained the ability to inhibit

PTAAGV
effect on RRV-cholangiocyte binding (RRV [3]; mouse cholangiocytes, Fig. 1B): did not interfere

GHRP
ability to inhibit RRV binding (RRV [19]): no ability to inhibit RRV binding

ISRLY
effect on RRV binding (RRV [3]; [20]): maintained the ability to inhibit

FSGIKSTIDAAKSMATNVMKKFKK [reference compound]
inhibition of RRV replication (RRV [6]): 42.43% | viral replication in MA104 cells treated with peptide (rotavirus): reduced viral replication | effect on RRV binding (RRV [3]; [20]): no effect

SSASAW
effect on RRV-cholangiocyte binding (RRV [3]; mouse cholangiocytes, Fig. 1B): did not interfere | histology of extrahepatic bile ducts (hematoxylin and eosin) (RRV [15]): complete obstruction of their bile ducts

MRTRVSRLY
effect on RRV replication (RRV [6]): significantly inhibiting | effect on RRV binding (RRV [3]; [21]): significantly inhibiting

VSGLY
effect on RRV binding (RRV [3]; [20]): unable to exhibit such inhibition

VSRLA
effect on RRV binding (RRV [3]; [20]): maintained the ability to inhibit

MRTRVSGLY
effect on TUCH binding (TUCH [1]): no effect | effect on TUCH replication / viral yield (TUCH [2]): no effect | effect on RRV binding (RRV [3]; [20]): no effect | effect on Ro1845 binding (Ro1845 [4]): no effect | effect on Ro1845 replication / viral yield (Ro1845 [5]): no effect

KTKIDRSTQISPNTLPD [reference compound]
inhibition of RRV replication (RRV [6]): 54.50% | viral replication in MA104 cells treated with peptide (rotavirus): reduced viral replication | effect on RRV binding (RRV [3]; [20]): no effect

VVRLY
effect on RRV binding (RRV [3]; [20]): unable to exhibit such inhibition
